Measured values published in ChEMBL document CHEMBL4613315, “Design of First-in-Class Dual EZH2/HDAC Inhibitor: Biochemical Activity and Biological Evaluation in Cancer Cells” (ACS Med Chem Lett, 2020).

Experiments:
[1] = molecular target: T1, Histone-lysine N-methyltransferase EZH2 (Homo sapiens, UniProt Q15910); experiment: Inhibition of EZH2 in human U937 cells assessed as H3K27me3 level at 50 uM in presence of vorinostat incubated for 96 hrs by Western blot analysis (reference value: 1); format: cell-based; conditions: U-937
T1 sequence (Q15910 whole entry, looked up): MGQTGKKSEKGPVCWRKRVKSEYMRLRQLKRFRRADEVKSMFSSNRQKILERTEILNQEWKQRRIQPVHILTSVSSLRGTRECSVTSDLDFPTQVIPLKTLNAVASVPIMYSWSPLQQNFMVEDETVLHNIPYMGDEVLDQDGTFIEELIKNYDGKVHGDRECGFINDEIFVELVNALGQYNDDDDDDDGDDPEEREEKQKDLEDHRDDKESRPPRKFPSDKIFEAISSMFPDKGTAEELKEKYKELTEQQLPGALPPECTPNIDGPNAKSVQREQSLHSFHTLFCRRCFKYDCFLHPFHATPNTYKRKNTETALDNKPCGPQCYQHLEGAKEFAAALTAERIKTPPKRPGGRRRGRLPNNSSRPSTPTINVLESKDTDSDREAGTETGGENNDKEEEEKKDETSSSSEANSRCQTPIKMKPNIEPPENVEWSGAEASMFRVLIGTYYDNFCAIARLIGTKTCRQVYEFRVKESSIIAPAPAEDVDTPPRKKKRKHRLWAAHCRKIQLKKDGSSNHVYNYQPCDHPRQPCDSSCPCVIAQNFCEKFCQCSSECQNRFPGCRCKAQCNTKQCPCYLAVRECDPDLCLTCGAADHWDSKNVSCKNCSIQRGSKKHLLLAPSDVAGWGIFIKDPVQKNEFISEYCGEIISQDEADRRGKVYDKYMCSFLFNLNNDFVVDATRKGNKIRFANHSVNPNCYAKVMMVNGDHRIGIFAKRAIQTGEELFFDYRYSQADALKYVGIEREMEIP
Outline: (§1)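 U937 leukemia cells given EZH2 inhibitor 50 μM together with HDAC inhibitor 0.5 μM; Western blot at 96 and 120 h for H3K27me3 or acetyl-H3, actin as loading control; densitometry normalized to loading control then to DMSO vehicle.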

[2] = Cytotoxicity against human RH4 cells assessed as combinational index measured at fraction affected value of 0.63 in presence of vorinostat at 50 uM incubated for 72 hrs by CellTiter-Glo Luminescent cell viability assay; format: functional
Outline: (§2)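 Viability after 72 h of single-agent or combined treatment with the HDAC inhibitor (0.05–0.25 μM) and the EZH2 inhibitor. EZH2 inhibitor range: U937 5–25 μM; RH4 10–50 μM. Synergy was assessed by combination index and isobologram analysis.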

[3] = molecular target: T2, Protein deacetylase HDAC6 (Homo sapiens) (UniProt Q9UBN7); experiment: Inhibition of HDAC6 in human RH4 cells assessed as acetylated alpha-tubulin level at 50 uM incubated for 72 hrs by Western blot analysis; format: cell-based
T2 sequence (whole entry): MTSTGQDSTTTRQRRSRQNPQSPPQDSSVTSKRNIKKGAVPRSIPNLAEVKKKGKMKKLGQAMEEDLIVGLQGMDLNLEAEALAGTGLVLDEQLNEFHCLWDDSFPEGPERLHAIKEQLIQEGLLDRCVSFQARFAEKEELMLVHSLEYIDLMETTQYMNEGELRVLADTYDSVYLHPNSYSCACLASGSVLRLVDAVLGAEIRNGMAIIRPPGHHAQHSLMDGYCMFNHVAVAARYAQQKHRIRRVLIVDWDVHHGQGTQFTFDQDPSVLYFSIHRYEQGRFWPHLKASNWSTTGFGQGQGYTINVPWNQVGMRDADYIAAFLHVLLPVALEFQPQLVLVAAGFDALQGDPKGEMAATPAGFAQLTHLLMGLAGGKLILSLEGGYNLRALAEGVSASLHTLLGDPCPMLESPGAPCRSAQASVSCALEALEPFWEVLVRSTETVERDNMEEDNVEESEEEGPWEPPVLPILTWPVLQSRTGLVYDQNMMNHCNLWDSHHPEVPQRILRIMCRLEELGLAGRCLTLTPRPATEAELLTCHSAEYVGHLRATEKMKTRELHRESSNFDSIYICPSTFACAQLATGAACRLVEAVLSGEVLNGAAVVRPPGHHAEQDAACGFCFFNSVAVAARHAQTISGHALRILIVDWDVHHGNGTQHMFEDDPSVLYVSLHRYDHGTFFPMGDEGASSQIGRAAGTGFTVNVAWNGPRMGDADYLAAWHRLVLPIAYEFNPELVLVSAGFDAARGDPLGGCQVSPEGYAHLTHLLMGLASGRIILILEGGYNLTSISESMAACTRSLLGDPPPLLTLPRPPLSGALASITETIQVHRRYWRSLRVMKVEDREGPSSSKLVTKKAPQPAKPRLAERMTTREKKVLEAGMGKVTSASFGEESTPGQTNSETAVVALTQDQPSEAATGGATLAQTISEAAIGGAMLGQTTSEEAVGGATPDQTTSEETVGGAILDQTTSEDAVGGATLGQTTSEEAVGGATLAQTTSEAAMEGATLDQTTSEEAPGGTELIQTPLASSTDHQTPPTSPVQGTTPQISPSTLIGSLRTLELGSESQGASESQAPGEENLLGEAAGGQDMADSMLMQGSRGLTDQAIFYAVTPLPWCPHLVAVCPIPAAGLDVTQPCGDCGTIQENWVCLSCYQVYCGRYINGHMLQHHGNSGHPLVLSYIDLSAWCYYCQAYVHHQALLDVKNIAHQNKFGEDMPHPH

[4] = Cytotoxicity against human RH4 cells assessed as combinational index measured at fraction affected value of 0.45 in presence of vorinostat at 20 uM incubated for 72 hrs by CellTiter-Glo Luminescent cell viability assay; format: functional; outline: as §2
[5] = molecular target: T1, Histone-lysine N-methyltransferase EZH2; experiment: Inhibition of EZH2 in human U937 cells assessed as H3K27me3 level at 50 uM in presence of vorinostat incubated for 120 hrs by Western blot analysis (reference value: 1); format: cell-based; conditions: U-937; outline: as §1
U-937 [6] = experiment: Cytotoxicity against human U937 cells assessed as reduction in cell viability at 25 uM incubated for 72 hrs by CellTiter-Glo Luminescent cell viability assay relative to control; format: functional; conditions: U-937, 72 h; outline: as §2
[7] = molecular target: T2, Protein deacetylase HDAC6 (Homo sapiens); experiment: Inhibition of HDAC6 in human RH4 cells assessed as acetylated alpha-tubulin level at 50 uM in presence of vorinostat incubated for 72 hrs by Western blot analysis (reference value: 1); format: cell-based
Outline: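 RH4 cells co-treated with EZH2 inhibitor at 50 μM plus HDAC inhibitor at 0.15 μM; Western blot after 72 or 96 h for H3K27me3 or acetyl-tubulin, vinculin loading control; densitometry normalized to loading control then DMSO vehicle.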

U-937 [8] = experiment: Cytotoxicity against human U937 cells assessed as combinational index measured at fraction affected value of […] in presence of vorinostat at 25 uM incubated for 72 hrs by CellTiter-Glo Luminescent cell viability assay; format: functional
U-937 [9] = experiment: Cytotoxicity against human U937 cells assessed as combinational index measured at fraction affected value of 0.68 in presence of vorinostat at 10 uM incubated for 72 hrs by CellTiter-Glo Luminescent cell viability assay; format: functional; outline: as §2
[10] = molecular target: T1, Histone-lysine N-methyltransferase EZH2; experiment: Inhibition of EZH2 in human U937 cells assessed as H3K27me3 level at 50 uM incubated for 96 hrs by Western blot analysis; format: cell-based; conditions: U-937
[11] = Cell cycle arrest in human RH4 cells assessed as S accumulation at 28 uM incubated for 72 hrs by propidium iodide staining based flow cytometry (reference value: 29.9 %); format: functional
[12] = Cell cycle arrest in human RH4 cells assessed as G2/M accumulation at 14 uM incubated for 72 hrs by propidium iodide staining based flow cytometry (reference value: 18.9 %); format: functional
U-937 [13] = experiment: Cell cycle arrest in human U937 cells assessed as subG1 accumulation at 10 uM incubated for 72 hrs by propidium iodide staining based flow cytometry (reference value: 4.9 %)
U-937 [14] = experiment: Cytotoxicity against human U937 cells assessed as reduction in cell viability incubated for 72 hrs by CellTiter-Glo Luminescent cell viability assay; format: functional, cell-based; conditions: U-937, 72 h
U-937 [15] = experiment: Induction of differentiation of human U937 cells assessed as increase in CD11b level at 10 uM incubated for 72 hrs by flow cytometry analysis; format: functional
Outline: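 U937 cells were treated for 72 h at 10 and 25 μM, and surface CD11b expression was measured as a differentiation marker.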

[16] = Cytotoxicity against human RH4 cells assessed as reduction in cell viability incubated for 72 hrs by CellTiter-Glo Luminescent cell viability assay; format: functional, cell-based; conditions: Rh4, 72 h
Outline: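 Antiproliferative IC50 after 72 h of treatment. Values are means of three independent experiments, each measured in triplicate, ± SD.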

U-937 [17] = experiment: Induction of apoptosis in human U937 cells assessed as necrotic cells at 10 uM incubated for 72 hrs by annexin V-FITC staining based flow cytometry (reference value: 0.5 %); format: functional

SMILES	fold change (FC) [1]	CI [2]	fold change (FC) [3]	CI [4]	fold change (FC) [5]	inhibition at 25 µM (U-937 [6]) [%]	fold change (FC) [7]	CI (U-937 [8])	CI (U-937 [9])	fold change (FC) [10]	Activity [11] [%]	Activity [12] [%]	Activity (U-937 [13]) [%]	IC50 (U-937 [14]) [µM]	fold change (FC) (U-937 [15])	IC50 [16] [µM]	Activity (U-937 [17]) [%]
Cc1cc(C)c(CNC(=O)c2cc(C)n(-c3ccccc3)c2C)c(=O)[nH]1	1.1	0.54	0.6	0.49	0.6	25	2.4	0.04	0.14	0.9	–	–	–	–	–	–	–
Cc1cc(C)c(CNC(=O)c2cc(C)n(-c3cccc(NC(=O)CCCCCCC(=O)NO)c3)c2C)c(=O)[nH]1	–	–	–	–	–	–	–	–	–	–	19.8	16.1	8.2	9	2	13	0.1
